# ChEMBL document CHEMBL2086283, “Novel 4-aminoquinoline-pyrimidine based hybrids with improved in vitro and in vivo antimalarial activity” (ACS Med Chem Lett, 2012)
# pIC50: −log10 of the molar value. Activity calls are given as the source filed them. No cut-off for these calls is given here.
# Assays:
# Plasmodium falciparum = experiment: Antiplasmodial activity against chloroquine-resistant Plasmodium falciparum W2 infected in red blood cells up to 19 uM after 72 hrs by parasitic LDH assay; format: functional, organism-based
# Method in brief: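 In vitro P. falciparum growth inhibition (D6 CQ-sensitive clone; W2 CQ-resistant clone). IC50 is the concentration giving 50% growth inhibition. Values are the average of two independent experiments ± SD. Highest concentration tested 19 μM.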
# [1] = Selectivity index, ratio of IC50 for african green monkey Vero cells to IC50 for chloroquine-sensitive Plasmodium falciparum D6; format: toxicity, cell-based; details: read-out: Ratio IC50
# Method in brief: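 SI is the IC50 for cytotoxicity to Vero cells (monkey kidney fibroblasts) divided by the antimalarial IC50 against the named P. falciparum clone. Cytotoxicity was tested up to 60 μM.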
# Vero [2] = experiment: Cytotoxicity against african green monkey Vero cells after 48 hrs by neutral red assay; format: cell-based; details: chlorocebus sabaeus
# Method in brief: (§1)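 Mammalian cell cytotoxicity was measured as IC50 in Vero (monkey kidney fibroblasts), LLC-PK11 (pig kidney epithelial) and HepG2 (human hepatoma) cells. The highest concentration tested was 60 μM. Values are the mean of two independent experiments ± SD.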
# Plasmodium berghei [3] = experiment: Antimalarial activity Plasmodium berghei infected in mouse assessed as cure from infection at 100 mg/kg, po administered QD for 3 days measured on day 28; format: functional, organism-based; set-up: dose 100 mg/kg
# Method in brief: (§2)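 P. berghei-infected mice, 5 per group, dosed by oral gavage once daily on days 0, 1 and 2 postinfection, with a vehicle control arm. Mice were followed to day 28 postinfection for apparent toxicity, parasitemia and survival. Parasitemia suppression is expressed against mean vehicle-control parasitemia set as 100%, and cure is the number cured per 5 mice.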
# Plasmodium berghei [4] = experiment: Antimalarial activity Plasmodium berghei infected in mouse assessed as mean survival time at 100 mg/kg, po administered QD for 3 days (reference value: 15.2 days); format: functional
# HepG2 = experiment: Cytotoxicity against human HepG2 cells up to 60 uM after 48 hrs by neutral red assay; format: cell-based; details: hepg2, 48 h; method in brief: as §1
# [5] = Cytotoxicity against pig LLC-PK11 cells up to 60 uM after 48 hrs by neutral red assay; format: cell-based, Sus scrofa; details: llc-pk11, 48 h; method in brief: as §1
# Vero [6] = experiment: Cytotoxicity against african green monkey Vero cells up to 60 uM after 48 hrs by neutral red assay; format: cell-based; details: chlorocebus sabaeus; method in brief: as §1
# Plasmodium berghei [7] = experiment: Antimalarial activity against Plasmodium berghei infected in mouse assessed as suppression in parasitemia at 100 mg/kg, po administered QD for 3 days measured on day 5 relative to control; format: functional; method in brief: as §2
# Plasmodium berghei [8] = experiment: Antimalarial activity against Plasmodium berghei infected in mouse assessed as suppression in parasitemia at 100 mg/kg, po administered QD for 3 days measured on day 7 relative to control; format: functional; method in brief: as §2
# Mus musculus = experiment: Toxicity in mouse infected with Plasmodium berghei assessed as host survival at 100 mg/kg, po administered QD for 3 days measured on day 28; format: organism-based; set-up: dose 100 mg/kg, route oral; details: in vivo, 72 h
Structure (SMILES),Activity (Plasmodium falciparum),selectivity ratio [1],pIC50 (Vero [2]),Activity (Plasmodium berghei [3]),MST (Plasmodium berghei [4]) [days],Activity (HepG2),Activity [5],Activity (Vero [6]),Activity (Plasmodium berghei [7]) [%],Activity (Plasmodium berghei [8]) [%],Activity (Mus musculus)
CCc1nc(N)nc(N)c1-c1ccc(Cl)cc1 [PYRIMETHAMINE],inactive,1820,4.74,,,,,,,,
CCN(CC)CCCC(C)Nc1ccnc2cc(Cl)ccc12 (stereo unspecified) [CHLOROQUINE],,,,inactive,28,Non-toxic,Non-toxic,Non-toxic,100,100,Non-toxic
